From ChEMBL document CHEMBL1177857, “Functionalized aurones as inducers of NAD(P)H:quinone oxidoreductase 1 that activate AhR/XRE and Nrf2/ARE signaling pathways: synthesis, evaluation and SAR” (Eur J Med Chem, 2010)

Legend:
[1] = Cytotoxicity against mouse Hepa-1c1c7 cells assessed as cell survival at 25 uM after 48 hrs by MTT assay; format: cell-based; settings: read-out: Activity
Method in brief: (§1)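 MTT (0.5 mg/ml) added for 3 h at 37 °C, formazan dissolved in DMSO and read at 590 nm. Survival (%) = (A treated − A blank)/(A untreated − A blank) × 100.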

[2] = Induction of NQO1 activity in mouse Hepa-1c1c7 cells at 5 uM after 48 hrs relative to control
[3] = Induction of NQO1 activity in mouse Hepa-1c1c7 cells at 25 uM after 48 hrs relative to control
[4] = Cytotoxicity against mouse Hepa-1c1c7 cells assessed as cell survival at 5 uM after 48 hrs by MTT assay; format: cell-based; settings: read-out: Activity; method in brief: as §1

Structure (SMILES) | fold change (FC) [2] | fold change (FC) [3] | viability at 48 h, 25 µM [1] [%] | viability at 48 h, 5 µM [4] [%]
COc1ccc(/C=C2\Oc3cc(OC)cc(OC)c3C2=O)cc1 [4,4',6-TRIMETHOXY-AURONE] | 1.06 | 0.91 | 87 | 93
COc1cc(OC)c2c(c1)O/C(=C\c1ccccc1C)C2=O | 1.79 | 1.42 | 87 | 91
COc1cc(/C=C2\Oc3cc(O)cc(O)c3C2=O)cc(OC)c1OC | 1.47 | 1.6 | 94 | 99
O=C1Oc2ccc(O)cc2/C1=C/c1ccccc1F | 1.05 | 1.34 | 114 | 102
COc1cc(OC)c2c(c1)O/C(=C\c1ccc(C(F)(F)F)cc1)C2=O | 1.08 | 0.83 | 93 | 90
COc1cc(OC)c2c(c1)O/C(=C\c1ccc(C#N)cc1)C2=O | 1.36 | 1.37 | 95 | 91
COc1cc(OC)c2c(c1)OC(=O)/C2=C\c1ccc(Cl)cc1 | 1.42 | 1.9 | 110 | 115
O=C1/C(=C/c2ccc(Cl)cc2)Oc2ccc(O)cc21 | 1.32 | 1.18 |  | 
COc1ccc(/C=C2\Oc3cc(O)cc(O)c3C2=O)cc1 | 1.15 | 0.82 | 114 | 109
N#Cc1ccc(/C=C2\Oc3ccc(O)cc3C2=O)cc1 | 1.3 | 1.25 |  | 
COc1ccccc1/C=C1\C(=O)Oc2ccc(O)cc21 | 1.01 | 1.44 | 110 | 92
O=C1Oc2ccc(O)cc2/C1=C/c1cccc(O)c1 | 1.64 | 1.83 | 87 | 95
COc1cc(OC)c2c(c1)O/C(=C\c1cnc3ccccc3c1)C2=O | 1.79 | 1.5 | 97 | 93
COc1cc(OC)c2c(c1)O/C(=C\c1ccc(N(C)C)cc1)C2=O | 1.16 | 0.96 | 98 | 101
O=C1/C(=C/c2ccccc2Cl)Oc2ccc(O)cc21 | 1.33 | 1.71 | 94 | 98
COc1cccc(/C=C2\Oc3ccc(O)cc3C2=O)c1 | 1.19 | 1.18 | 110 | 104
COc1cc(OC)c2c(c1)O/C(=C\c1ccc(Cl)cc1)C2=O | 2.13 |  |  | 93
O=C1Oc2ccc(O)cc2/C1=C/c1cccc(F)c1 | 1.14 | 1.32 | 120 | 127
COc1ccc(/C=C2\C(=O)Oc3ccc(O)cc32)cc1 | 1.35 | 1.71 | 118 | 110
O=C1/C(=C/c2cccc(O)c2)Oc2cc(O)cc(O)c21 | 1.6 | 1.58 | 106 | 111
COc1cc(OC)c2c(c1)O/C(=C\c1ccc(O)cc1)C2=O | 1.18 | 1.29 | 89 | 94
O=C1Oc2ccc(O)cc2/C1=C/c1ccc(F)cc1 | 1.2 | 1.23 | 121 | 101
Cc1ccc(/C=C2\Oc3ccc(O)cc3C2=O)cc1 | 1.14 | 1.36 |  | 
O=C1/C(=C/c2ccc(O)cc2)Oc2ccc(O)cc21 | 1.22 | 0.94 |  | 
COc1cccc(/C=C2\Oc3cc(O)ccc3C2=O)c1 | 1.22 | 1.01 | 84 | 85
O=C1/C(=C/c2ccc(O)cc2)Oc2cc(O)ccc21 |  |  | 98 | 100
O=C1/C(=C/c2ccccc2)Oc2ccc(O)cc21 | 2.28 |  |  | 

The next lines start with results.

fold change (FC) [2] | fold change (FC) [3] | Structure (SMILES) | viability at 48 h, 25 µM [1] [%] | viability at 48 h, 5 µM [4] [%]
1.15 | 1.31 | N#Cc1ccc(/C=C2\Oc3cc(O)ccc3C2=O)cc1 | 90 | 94
1.14 | 1.35 | N#Cc1ccc(/C=C2\Oc3cc(O)cc(O)c3C2=O)cc1 | 102 | 115
1.34 | 1.34 | COc1cc(OC)c2c(c1)O/C(=C\c1ccc(C)cc1)C2=O | 93 | 89
1.48 | 1.52 | COc1ccccc1/C=C1\Oc2cc(O)cc(O)c2C1=O | 100 | 103
1.59 | 1.7 | O=C1/C(=C/c2ccc(Cl)cc2)Oc2cc(O)cc(O)c21 | 96 | 93
1.02 | 1.3 | O=C1Oc2ccc(O)cc2/C1=C/c1ccccc1Cl | 87 | 93
1.61 | 1.6 | COc1cc(OC)c2c(c1)O/C(=C\c1ccc([N+](=O)[O-])cc1)C2=O | 88 | 88
1.03 | 1.4 | COc1cc(OC)c2c(c1)O/C(=C\c1ccc(O)cc1O)C2=O |  | 51
0.92 | 1.17 | O=C1/C(=C/c2ccccc2Cl)Oc2ccccc21 | 98 | 111
1.19 | 1.5 | COc1ccc(/C=C2\Oc3cc(O)ccc3C2=O)cc1 | 95 | 91
1 | 1.17 | COc1ccc(/C=C2\Oc3ccc(O)cc3C2=O)cc1 |  | 
1.25 | 1.4 | COc1cc(OC)c2c(c1)O/C(=C\c1ccc(N3CCN(C)CC3)cc1)C2=O | 89 | 93
1.39 | 1.3 | O=C1/C(=C/c2ccccc2)Oc2cc(O)cc(O)c21 | 100 | 110
1.46 |  | COc1cc(OC)c2c(c1)OC(Cc1ccccc1)C2=O (stereo unspecified) |  | 95
1.38 | 1.49 | Cc1ccc(/C=C2\Oc3cc(O)cc(O)c3C2=O)cc1 | 95 | 103
1.49 | 1.1 | COc1cc(OC)c2c(c1)OC(=O)/C2=C\c1ccccc1O | 89 | 121
1.29 | 1.66 | O=C1/C(=C/c2cccc(O)c2)Oc2ccc(O)cc21 | 89 | 98
